The values below come from publication PMC9898299 (Heliyon, 2023).

Data set [1] has as its system U937 cells. Put plainly: CellTiter-Glo Luminescent cell viability assay. The class given is cell-based, human. To be noted: for inhibition at 25 µM / inhibition at 50 µM / inhibition at 100 µM / inhibition at 200 µM: Homo sapiens, U-937, 72 h, read-out: Percent inhibition at different concentrations of compounds (antiproliferative); for Percent inhibition at different concentrations of compounds (antiproliferative): U937 cells, 72 h, relative to Mitomycin C = 100%. Summed up:
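Human myeloid leukaemia U937 cells exposed to a range of test compound concentrations for 72 h, with Mitomycin C as positive control and DMSO diluent as negative control. CellTiter-Glo reagent added at an equal volume to the medium, mixed 2 min for lysis, then held 10 min at room temperature before luminescence was read. Viability was computed as RLU test ×100/RLU control. Half-maximal inhibitory concentration was fitted from the dose series.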

Data set [2] can be described thus: LDH release cytotoxicity assay. Format: cell-based. Particulars: human, U937 cells. In outline:
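U937 cells were plated in 96-well format and given various test compound concentrations, with Triton X100 as positive cytotoxicity control, for 4 h at 37 °C. Plates were spun 5 min at 1000 RPM, and supernatant was moved to a fresh plate with LDH detection reagent for 10 min at room temperature in the dark. Optical density was then read, and half-maximal concentration was derived from the doses.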

With `COC(=O)COc1ccc(NC(=O)C2(c3ccc(OC)cc3)CC2)cc1` [Compound 8i, Methyl 2-(4-(1-(4-methoxyphenyl)cyclopropane-1-carboxamido)phenoxy)acetate], in data set [1], the inhibition at 25 µM is 28%, the inhibition at 50 µM was 38%, the inhibition at 100 µM was 80% and the inhibition at 200 µM amounted to 101%. Also, in data set [2], the inhibition at 4 h, 12.5 µM is -3%; the inhibition at 4 h, 25 µM was determined as 0%; the inhibition at 4 h, 50 µM is -2%; the inhibition at 4 h, 100 µM was -2%.
On to `COC(=O)COc1ccc(NC(=O)C2(c3ccccc3)CC2)cc1` [Compound 8b, Methyl 2-(4-(1-phenylcyclopropane-1-carboxamido)phenoxy)acetate], for which, in data set [1], the inhibition at 25 µM was determined as 41%, the inhibition at 50 µM turned out to be 44%, the inhibition at 100 µM turned out to be 102% and the inhibition at 200 µM turned out to be 101%. For the same compound, in data set [2], the inhibition at 4 h, 12.5 µM is -2%; the inhibition at 4 h, 25 µM was -3%; the inhibition at 4 h, 50 µM was -2%; the inhibition at 4 h, 100 µM was -2%.
Consider “Methyl 2-(4-(1-(3-bromophenyl)cyclopropane-1-carboxamido)-3-methylphenoxy)acetate [Compound 8q]”, for which the “Percent inhibition at different concentrations of compounds (antiproliferative)” value in data set [1] (25 μM) worked out at 26%; in data set [1] (50 μM) it was 45%; in data set [1] (100 μM) it was 102%; in data set [1] (200 μM), 102%.
Turning to `COC(=O)COc1ccc(NC(=O)C2(c3cccc(Br)c3)CC2)c(C)c1` [Compound 8r, Methyl 2-(4-(1-(3-bromophenyl)cyclopropane-1-carboxamido)-3-methylphenoxy)acetate], in data set [1], the inhibition at 25 µM was found to be 27%, the inhibition at 50 µM amounted to 84%, the inhibition at 100 µM stood at 100% and the inhibition at 200 µM came out at 101%. Further, in data set [2], the inhibition at 4 h, 12.5 µM was -1%; the inhibition at 4 h, 25 µM is -1%; the inhibition at 4 h, 50 µM was determined as 1%; the inhibition at 4 h, 100 µM is -2%.
As for `COC(=O)COc1ccc(NC(=O)C2(c3ccc(F)cc3)CC2)cc1` [Compound 8j, Methyl 2-(4-(1-(4-fluorophenyl)cyclopropane-1-carboxamido)phenoxy)acetate], in data set [1], the inhibition at 25 µM was -12%, the inhibition at 50 µM was determined as 39%, the inhibition at 100 µM was found to be 76% and the inhibition at 200 µM is 101%. Further, in data set [2], the inhibition at 4 h, 12.5 µM worked out at 0%; the inhibition at 4 h, 25 µM was -1%; the inhibition at 4 h, 50 µM was -2%; the inhibition at 4 h, 100 µM is -1%.
For the compound `COC(=O)COc1cccc(NC(=O)C2(c3ccc(Cl)cc3)CC2)c1` [Compound 8l, Methyl 2-(3-(1-(4-chlorophenyl)cyclopropane-1-carboxamido)phenoxy)acetate], in data set [1], the inhibition at 25 µM came out at 63%, the inhibition at 50 µM was 96%, the inhibition at 100 µM turned out to be 101% and the inhibition at 200 µM turned out to be 102%. Moreover, in data set [2], the inhibition at 4 h, 12.5 µM is -1%; the inhibition at 4 h, 25 µM was -1%; the inhibition at 4 h, 50 µM stood at 0%; the inhibition at 4 h, 100 µM was found to be 2%.
`COC(=O)COc1ccc(NC(=O)C2(c3ccc(F)cc3)CC2)c(C)c1` [Compound 8k, Methyl 2-(4-(1-(4-fluorophenyl)cyclopropane-1-carboxamido)-3-methylphenoxy)acetate]: in data set [1], the inhibition at 25 µM was 32%, the inhibition at 50 µM is 74%, the inhibition at 100 µM was determined as 101% and the inhibition at 200 µM was 102%. Also, in data set [2], the inhibition at 4 h, 12.5 µM is 0%; the inhibition at 4 h, 25 µM stood at 0%; the inhibition at 4 h, 50 µM was -1%; the inhibition at 4 h, 100 µM came out at 4%.
Regarding `COC(=O)COc1cccc(NC(=O)C2(c3cccc(Br)c3)CC2)c1` [Compound 8p, Methyl 2-(3-(1-(3-bromophenyl)cyclopropane-1-carboxamido)phenoxy)acetate], in data set [1], the inhibition at 25 µM was 37%, the inhibition at 50 µM was determined as 60%, the inhibition at 100 µM was 101% and the inhibition at 200 µM came to 102%. In data set [2], the inhibition at 4 h, 12.5 µM was 0%; the inhibition at 4 h, 25 µM was -1%; the inhibition at 4 h, 50 µM worked out at 0%; the inhibition at 4 h, 100 µM was 0%.
For `COC(=O)COc1ccc(NC(=O)C2(c3ccccc3)CC2)c(C)c1` [Compound 8c, Methyl 2-(3-methyl-4-(1-phenylcyclopropane-1-carboxamido)phenoxy)acetate], in data set [1], the inhibition at 25 µM was found to be 37%, the inhibition at 50 µM was determined as 63%, the inhibition at 100 µM worked out at 102% and the inhibition at 200 µM was 101%. For the same compound, in data set [2], the inhibition at 4 h, 12.5 µM was determined as 0%; the inhibition at 4 h, 25 µM is -1%; the inhibition at 4 h, 50 µM stood at 0%; the inhibition at 4 h, 100 µM was -1%.
Regarding `COC(=O)COc1ccc(NC(=O)C2(c3ccccc3)CC2)cc1Br` [Compound 8d, Methyl 2-(2-bromo-4-(1-phenylcyclopropane-1-carboxamido)phenoxy)acetate], in data set [1], the inhibition at 25 µM came out at 15%, the inhibition at 50 µM amounted to 24%, the inhibition at 100 µM worked out at 100% and the inhibition at 200 µM came to 101%. Also, in data set [2], the inhibition at 4 h, 12.5 µM was -1%; the inhibition at 4 h, 25 µM stood at 0%; the inhibition at 4 h, 50 µM amounted to 3%; the inhibition at 4 h, 100 µM is -3%.
On to `COC(=O)COc1cccc(NC(=O)C2(c3ccc(OC)cc3)CC2)c1` [Compound 8h, Methyl 2-(3-(1-(4-methoxyphenyl)cyclopropane-1-carboxamido)phenoxy)acetate], for which, in data set [1], the inhibition at 25 µM was 17%, the inhibition at 50 µM was 80%, the inhibition at 100 µM was found to be 98% and the inhibition at 200 µM worked out at 100%. In data set [2], the inhibition at 4 h, 12.5 µM amounted to 0%; the inhibition at 4 h, 25 µM turned out to be 3%; the inhibition at 4 h, 50 µM came to 0%; the inhibition at 4 h, 100 µM was -2%.
For the compound `COC(=O)COc1cccc(NC(=O)C2(c3cccc(C)c3)CC2)c1` [Compound 8e, Methyl 2-(3-(1-(m-tolyl)cyclopropane-1-carboxamido)phenoxy)acetate], in data set [1], the inhibition at 25 µM is 46%, the inhibition at 50 µM was 45%, the inhibition at 100 µM is 59% and the inhibition at 200 µM came out at 101%. In data set [2], the inhibition at 4 h, 12.5 µM was -3%; the inhibition at 4 h, 25 µM is -4%; the inhibition at 4 h, 50 µM is -1%; the inhibition at 4 h, 100 µM was -1%.
Take `COC(=O)COc1ccc(NC(=O)C2(c3cccc(C)c3)CC2)c(C)c1` [Compound 8g, Methyl 2-(3-methyl-4-(1-(m-tolyl)cyclopropane-1-carboxamido)phenoxy)acetate]: in data set [1], the inhibition at 25 µM is 18%, the inhibition at 50 µM was found to be 25%, the inhibition at 100 µM came to 89% and the inhibition at 200 µM came out at 100%. For the same compound, in data set [2], the inhibition at 4 h, 12.5 µM came out at 0%; the inhibition at 4 h, 25 µM is 0%; the inhibition at 4 h, 50 µM amounted to 1%; the inhibition at 4 h, 100 µM turned out to be 0%.
As to `COC(=O)COc1cccc(NC(=O)C2(c3ccccc3)CC2)c1` [Compound 8a, Methyl 2-(3-(1-phenylcyclopropane-1-carboxamido)phenoxy)acetate], in data set [1], the inhibition at 25 µM was determined as 28%, the inhibition at 50 µM was 28%, the inhibition at 100 µM worked out at 102% and the inhibition at 200 µM stood at 100%. In data set [2], the inhibition at 4 h, 12.5 µM is -1%; the inhibition at 4 h, 25 µM came to 2%; the inhibition at 4 h, 50 µM worked out at 2%; the inhibition at 4 h, 100 µM is 1%.
Regarding `COC(=O)COc1ccc(NC(=O)C2(c3ccc(Cl)cc3)CC2)cc1` [Compound 8m, Methyl 2-(4-(1-(4-chlorophenyl)cyclopropane-1-carboxamido)phenoxy)acetate], in data set [1], the inhibition at 25 µM was found to be 39%, the inhibition at 50 µM turned out to be 49%, the inhibition at 100 µM is 99% and the inhibition at 200 µM was 101%. For the same compound, in data set [2], the inhibition at 4 h, 12.5 µM is -1%; the inhibition at 4 h, 25 µM was 1%; the inhibition at 4 h, 50 µM stood at 1%; the inhibition at 4 h, 100 µM worked out at 0%.
For the compound `COC(=O)COc1ccc(NC(=O)C2(c3ccc(Cl)cc3)CC2)cc1Br` [Compound 8o, Methyl 2-(2-bromo-4-(1-(4-chlorophenyl)cyclopropane-1-carboxamido)phenoxy)acetate], in data set [1], the inhibition at 25 µM turned out to be 52%, the inhibition at 50 µM came to 77%, the inhibition at 100 µM worked out at 102% and the inhibition at 200 µM amounted to 102%. In addition, in data set [2], the inhibition at 4 h, 12.5 µM turned out to be 0%; the inhibition at 4 h, 25 µM is -2%; the inhibition at 4 h, 50 µM was -2%; the inhibition at 4 h, 100 µM was -4%.
For `COC(=O)COc1ccc(NC(=O)C2(c3ccc(Cl)c(Cl)c3)CC2)cc1` [Compound 8s, Methyl 2-(4-(1-(3,4-dichlorophenyl)cyclopropane-1-carboxamido)phenoxy)acetate], in data set [1], the inhibition at 25 µM worked out at 40%, the inhibition at 50 µM was 64%, the inhibition at 100 µM stood at 102% and the inhibition at 200 µM was found to be 102%. Moreover, in data set [2], the inhibition at 4 h, 12.5 µM amounted to 4%; the inhibition at 4 h, 25 µM was 0%; the inhibition at 4 h, 50 µM is -1%; the inhibition at 4 h, 100 µM was 0%.
